Data published in PubChem BioAssay.
Active and inactive are the calls of the source. Unless noted, the rule behind the calls is not given here.

How the values were obtained:
[1] = target: Pantothenate synthetase (Mycobacterium tuberculosis (strain ATCC 25618 / H37Rv)) (UniProt P9WIL5); assay: Coupled enzyme confirmation of inhibitors against recombinant Mtb PanC (AID 375); conditions: coupled enzyme assay; at 10 µM, stronger effect = higher value;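 note: 0% = full reaction with vehicle and 100% = no enzyme background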
Chain of Pantothenate synthetase (Mycobacterium tuberculosis (strain ATCC 25618 / H37Rv)) (P9WIL5 whole entry, looked up): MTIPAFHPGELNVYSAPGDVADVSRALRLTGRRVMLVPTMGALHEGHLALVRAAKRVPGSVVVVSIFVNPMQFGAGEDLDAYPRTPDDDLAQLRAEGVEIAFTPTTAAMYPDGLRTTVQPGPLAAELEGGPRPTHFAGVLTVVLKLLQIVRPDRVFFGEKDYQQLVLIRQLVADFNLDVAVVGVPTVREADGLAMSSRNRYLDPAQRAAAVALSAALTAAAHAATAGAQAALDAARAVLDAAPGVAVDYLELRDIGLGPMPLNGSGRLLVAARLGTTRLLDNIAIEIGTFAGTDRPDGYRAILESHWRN

[2] = reduced viability of SK-BR-3 breast cancer cells – cell-based, 24 h, human, pilot screen (AID 572;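 active = viability at or below 10% of carrier control in both of two separate runs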;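 note: compound exposure lasted between 18 and 24 h rather than exactly 24 h; 100% = carrier-treated control wells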); conditions: SK-BR-3 viability, CellTiter-Glo luminescence, at 10 µM, stronger effect = lower value
[3] = HUVEC growth inhibition – cell-based, human, primary screen (AID 575;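 active = viability at or below 30% in both replicate assays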;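 note: 100% = median of untreated cell wells with 0.1% DMSO on each plate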); conditions: HUVEC proliferation, CellTiter-Glo luminescence, 72 h; at 10 µM; stronger effect = lower value
Outline: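 Test system – primary HUVEC, no more than 12 passages · Dosing – one dose, 10 µM final, 0.1% DMSO · Times – 72 h treatment at 37 °C · Measured by – ATP-based CellTiter-Glo luminescent read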

[4] = H69AR cell proliferation blockers – human, duplicate replicates, primary screen (AID 580;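 active = viability at or under a set limit in both replicates, limit being median viability minus 3 SD, cut at about 48% in these data, passing the limit was not always enough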;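 note: 100% = mean luminescence of untreated wells and 0% = no signal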); conditions: H69AR lung tumor cells viability, ATP luminescence, 72 h; at 10 µM; stronger effect = lower value
[5] = MRP1 drug-resistance reversers in H69AR cells – cell-based, doxorubicin co-treatment, pilot screen (AID 601;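 active = viability loss from added drug above about 55%, and viability with drug at most 40%, in both replicates, limit read from the data, passing the limit was not always enough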); conditions: CellTiter-Glo, 72 h, at 10 µM; for differential viability (reversal): stronger effect = higher value
[6] = yeast transport mutant growth inhibition pilot in 384-well plates, post-Golgi transport modulator project (AID 636; in the data active = inhibition above about 31%); conditions: absorbance 615 nm, about 18 h, stronger effect = higher value
[7] = growth suppression of yeast trafficking mutant, preliminary HTS, modulators of trafficking downstream of Golgi apparatus project, 1536-format plate, OD 615 nm (AID 637; in the data active = inhibition above about 30%); conditions: yeast transport mutant growth, absorbance 615 nm, 18 h; stronger effect = higher value
[8] = H69AR cells + 2 uM doxorubicin, measured here: viability with 2 uM doxorubicin, stronger effect = lower value
[9] = H69AR cells, compound alone cytotoxicity

COC(=O)C1C2c3ccccc3OC1(C)N=c1s/c(=C/c3cnn(C)c3C)c(=O)n12 (centres undefined)
inactive: inhibition [1] 7% | viability [2] 98% | viability [3] 83.4% | viability [4] 91.8% | differential viability (reversal) ([5]; H69AR cells + 2 uM doxorubicin) 2.92% | inhibition [6] -0.81% | inhibition [7] 8.18%
88.8%: viability [5, 8]
91.8%: viability [5, 9]

COc1ccc(CC[n+]2cc(/N=C(\C)[O-])on2)cc1OC
92.1%: viability [5, 9]
inactive: inhibition [1] 0% | viability [2] 146% | viability [3] 93.9% | viability [4] 92.1% | differential viability (reversal) ([5]; H69AR cells + 2 uM doxorubicin) -3.11% | inhibition [6] 0.52% | inhibition [7] 4.26%
95.2%: viability [5, 8]

Cc1cc(OCC(=O)O)c2c3c(c(=O)oc2c1)CCCC3
84.8%: viability [5, 9]
inactive: inhibition [1] 1% | viability [2] 132% | viability [3] 85.9% | viability [4] 84.8% | differential viability (reversal) ([5]; H69AR cells + 2 uM doxorubicin) -3.02% | inhibition [6] -4.16% | inhibition [7] 7.38%
87.9%: viability [5, 8]

CCOCC(=O)NC1CCSC1=O (centres undefined)
inactive: inhibition [1] 0% | viability [2] 74% | viability [3] 99.4% | viability [4] 93.8% | differential viability (reversal) ([5]; H69AR cells + 2 uM doxorubicin) 0.265% | inhibition [6] -9.45% | inhibition [7] 5.16%
93.6%: viability [5, 8]
93.8%: viability [5, 9]

CN1[C@@H]2CC[C@H]1CC(OC(=O)C1C=Nc3ccccc31)C2 (some centres undefined)
97.7%: viability [5, 8]
83.3%: viability [5, 9]
inactive: inhibition [1] 4% | viability [2] 86% | viability [3] 82.4% | viability [4] 83.3% | differential viability (reversal) ([5]; H69AR cells + 2 uM doxorubicin) -14.3% | inhibition [6] 3.25% | inhibition [7] 0.5%

CNP1(NC)=NC(C(F)(F)F)=NC(C(F)(F)F)=N1
inactive: inhibition [1] 3% | viability [2] 95% | viability [3] 124% | viability [4] 98.1% | differential viability (reversal) ([5]; H69AR cells + 2 uM doxorubicin) 6.97% | inhibition [6] -6.99% | inhibition [7] 4.36%
98.1%: viability [5, 9]
91.2%: viability [5, 8]
